Columns and labels:
[1] = tested on: Pancreas; assay: Biodistribution in pancreas of BALB/c nude mouse xenografted with human A375 cells at 0.8 to 1 MBq, iv after 30 mins by gamma-counter; format: ADME, organism-based, A-375; conditions: in vivo, 0.5 h
Procedure, shortened: (§1)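 Female Balb/c nude mice with s.c. A375 flank tumors, studied 26 days after tumor induction. Tracer 0.8-1 MBq in 100 μL saline given i.v. Groups of n = 5 killed at 15, 30, 60 and 120 min. Organs weighed and counted in a γ-counter against dilutions of the injected dose. Values are % ID/g wet tissue, mean ± SD.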

[2] = tested on: Blood; assay: Biodistribution in blood of BALB/c nude mouse xenografted with human A375 cells at 0.8 to 1 MBq, iv after 15 mins by gamma-counter; format: ADME, organism-based, A-375; conditions: in vivo, 0.25 h; procedure, shortened: as §1
[3] = Biodistribution in tumor of BALB/c nude mouse xenografted with human A375 cells at 0.8 to 1 MBq, iv after 60 mins by gamma-counter; format: ADME, organism-based, Neoplasm, A-375; conditions: in vivo, 1 h; procedure, shortened: as §1
[4] = tested on: Urinary bladder; assay: Biodistribution in bladder of BALB/c nude mouse xenografted with human A375 cells after 60 mins by PET/CT imaging; format: ADME, organism-based, A-375; conditions: in vivo, 1 h
Procedure, shortened: (§2)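 Female Balb/c nude mice with A375 tumors (1×10^6 cells in Ca/Mg-free PBS injected s.c. in left flank at 6 weeks old). Mice under isoflurane in oxygen. 10 min CT scan, then 18-20 MBq tracer in 100 μL saline given i.v. with a 2 h PET acquisition. Coronal images at 60 min postinjection; n = 3.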

[5] = tested on: Heart; assay: Biodistribution in heart of BALB/c nude mouse xenografted with human A375 cells at 0.8 to 1 MBq, iv after 30 mins by gamma-counter; format: ADME, organism-based, A-375; conditions: in vivo, 0.5 h; procedure, shortened: as §1
[6] = Biodistribution in tumor of BALB/c nude mouse xenografted with human A375 cells at 0.8 to 1 MBq, iv after 30 mins by gamma-counter; format: ADME, organism-based, Neoplasm, A-375; conditions: in vivo, 0.5 h; procedure, shortened: as §1
[7] = tested on: Bone; assay: Biodistribution in bone of BALB/c nude mouse xenografted with human A375 cells at 0.8 to 1 MBq, iv after 15 mins by gamma-counter; format: ADME, organism-based, Bone element, A-375; conditions: in vivo, 0.25 h; procedure, shortened: as §1
[8] = tested on: Brain; assay: Metabolic stability in brain of BALB/c nude mouse xenografted with human A375 cells assessed as radioactivity after 0.25 to 1 hrs by HPLC analysis; format: ADME, tissue-based, A-375; conditions: in vivo
Procedure, shortened: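 A375-tumored Balb/c nude mice received 18-20 MBq tracer iv. Plasma and urine were spiked with unlabeled FPHCys and KF and injected directly; tissues were sonicated in saline with carrier and centrifuged at 6000g. Radio-HPLC on C18 with methanol/phosphate buffer pH 6 gave intact fraction as authentic peak over total activity, at 0.25, 1 and 2 h.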

[9] = tested on: Muscle tissue; assay: Biodistribution in muscle of BALB/c nude mouse xenografted with human A375 cells at 0.8 to 1 MBq, iv after 15 mins by gamma-counter; format: ADME, organism-based, A-375; conditions: in vivo, 0.25 h; procedure, shortened: as §1
[10] = tested on: Brain; assay: Drug level in brain cortex extract of BALB/c nude mouse xenografted with human A375 cells assessed as radioactivity in protein fraction after 0.25 to 2 hrs; format: ADME, tissue-based, A-375; conditions: in vivo
Procedure, shortened: (§3)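 Female Balb/c nude mice bore subcutaneous A375 flank tumors and received 18-20 MBq tracer iv. Plasma or tissue was sonicated in 10% TCA with unlabeled FPHCys and KF, then centrifuged at 6000g; the pellet was re-extracted twice. Protein-bound fraction is pellet versus supernatant radioactivity, sampled at 0.25, 1 and 2 h.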

[11] = tested on: Spleen; assay: Biodistribution in spleen of BALB/c nude mouse xenografted with human A375 cells at 0.8 to 1 MBq, iv after 15 mins by gamma-counter; format: ADME, organism-based, A-375; conditions: in vivo, 0.25 h; procedure, shortened: as §1
[12] = tested on: Brain; assay: Biodistribution in brain of BALB/c nude mouse xenografted with human A375 cells at 0.8 to 1 MBq, iv after 15 mins by gamma-counter; format: ADME, organism-based, A-375; conditions: in vivo, 0.25 h; procedure, shortened: as §1
[13] = tested on: Kidney; assay: Biodistribution in kidney of BALB/c nude mouse xenografted with human A375 cells at 0.8 to 1 MBq, iv after 30 mins by gamma-counter; format: ADME, organism-based, A-375; conditions: in vivo, 0.5 h; procedure, shortened: as §1
[14] = Drug level in tumor extract of BALB/c nude mouse xenografted with human A375 cells assessed as radioactivity in protein fraction after 0.25 to 2 hrs; format: ADME, Neoplasm, A-375; conditions: in vivo; procedure, shortened: as §3
[15] = tested on: Muscle tissue; assay: Biodistribution in muscle of BALB/c nude mouse xenografted with human A375 cells at 0.8 to 1 MBq, iv after 30 mins by gamma-counter; format: ADME, organism-based, A-375; conditions: in vivo, 0.5 h; procedure, shortened: as §1
[16] = tested on: Blood; assay: Biodistribution in blood of BALB/c nude mouse xenografted with human A375 cells at 0.8 to 1 MBq, iv after 60 mins by gamma-counter; format: ADME, organism-based, A-375; conditions: in vivo, 1 h; procedure, shortened: as §1
[17] = tested on: Brain; assay: Biodistribution in brain of BALB/c nude mouse xenografted with human A375 cells at 0.8 to 1 MBq, iv after 120 mins by gamma-counter; format: ADME, organism-based, A-375; conditions: in vivo, 2 h; procedure, shortened: as §1
[18] = tested on: Brain; assay: Biodistribution in brain of BALB/c nude mouse xenografted with human A375 cells at 0.8 to 1 MBq, iv after 30 mins by gamma-counter; format: ADME, organism-based, A-375; conditions: in vivo, 0.5 h; procedure, shortened: as §1
[19] = Biodistribution in tumor of BALB/c nude mouse xenografted with human A375 cells at 0.8 to 1 MBq, iv after 120 mins by gamma-counter; format: ADME, organism-based, Neoplasm, A-375; conditions: in vivo, 2 h; procedure, shortened: as §1
[20] = tested on: Bone; assay: Biodistribution in bone of BALB/c nude mouse xenografted with human A375 cells at 0.8 to 1 MBq, iv after 120 mins by gamma-counter; format: ADME, organism-based, Bone element, A-375; conditions: in vivo, 2 h; procedure, shortened: as §1
[21] = tested on: Kidney; assay: Biodistribution in kidney of BALB/c nude mouse xenografted with human A375 cells at 0.8 to 1 MBq, iv after 120 mins by gamma-counter; format: ADME, organism-based, A-375; conditions: in vivo, 2 h; procedure, shortened: as §1
[22] = tested on: Brain; assay: Biodistribution in brain of BALB/c nude mouse xenografted with human A375 cells at 0.8 to 1 MBq, iv after 60 mins by gamma-counter; format: ADME, organism-based, A-375; conditions: in vivo, 1 h; procedure, shortened: as §1
[23] = tested on: Spleen; assay: Biodistribution in spleen of BALB/c nude mouse xenografted with human A375 cells at 0.8 to 1 MBq, iv after 120 mins by gamma-counter; format: ADME, organism-based, A-375; conditions: in vivo, 2 h; procedure, shortened: as §1
[24] = tested on: Heart; assay: Biodistribution in heart of BALB/c nude mouse xenografted with human A375 cells at 0.8 to 1 MBq, iv after 120 mins by gamma-counter; format: ADME, organism-based, A-375; conditions: in vivo, 2 h; procedure, shortened: as §1
[25] = tested on: Lung; assay: Biodistribution in lungs of BALB/c nude mouse xenografted with human A375 cells at 0.8 to 1 MBq, iv after 30 mins by gamma-counter; format: ADME, organism-based, A-375; conditions: in vivo, 0.5 h; procedure, shortened: as §1
[26] = tested on: Heart; assay: Biodistribution in heart of BALB/c nude mouse xenografted with human A375 cells at 0.8 to 1 MBq, iv after 60 mins by gamma-counter; format: ADME, organism-based, A-375; conditions: in vivo, 1 h; procedure, shortened: as §1
[27] = tested on: HT-29; assay: Drug uptake in human HT-29 cells in presence of amino acid transport system A inhibitor MeAIB; format: ADME, cell-based
Procedure, shortened: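 Cells were prepared as for the uptake assay and preincubated at 37 °C with inhibitor at 12.5 mmol/L in PBS; controls received PBS. 0.37 MBq [18F]tracer was added and incubated 30 min at 37 °C. Cells were washed cold, lysed and γ-counted. Uptake is given as % of the control group, n = 3.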

[28] = tested on: Pancreas; assay: Drug level in pancreas extract of BALB/c nude mouse xenografted with human A375 cells assessed as radioactivity in protein fraction after 0.25 to 2 hrs; format: ADME, tissue-based, A-375; conditions: in vivo; procedure, shortened: as §3
[29] = tested on: Spleen; assay: Biodistribution in spleen of BALB/c nude mouse xenografted with human A375 cells at 0.8 to 1 MBq, iv after 30 mins by gamma-counter; format: ADME, organism-based, A-375; conditions: in vivo, 0.5 h; procedure, shortened: as §1
[30] = tested on: Plasma; assay: Drug level in plasma of BALB/c nude mouse xenografted with human A375 cells assessed as radioactivity in protein fractions after 0.25 to 2 hrs; format: ADME, cell-free, A-375; conditions: in vivo; procedure, shortened: as §3
[31] = tested on: Kidney; assay: Biodistribution in kidney of BALB/c nude mouse xenografted with human A375 cells after 60 mins by PET/CT imaging; format: ADME, organism-based, A-375; conditions: in vivo, 1 h; procedure, shortened: as §2

With Cl.N[C@@H](CCSCCC[18F])C(=O)O the Drug uptake [1] was 12.3 % ID/g, the Drug uptake [2] was 5.17 % ID/g and the Drug uptake [3] was 5.64 % ID/g. The Drug uptake [4] was “Active”, the Drug uptake [5] was 4.2 % ID/g and the Drug uptake [6] was 8.28 % ID/g. It also gave a Drug uptake [7] of 3.33 % ID/g, a Stability [8] of 85% and a Drug uptake [9] of 4.12 % ID/g. For the same molecule, the Drug uptake [10] was 1%, the Drug uptake [11] was 5.05 % ID/g and the Drug uptake [12] was 3.13 % ID/g. For the same molecule, the Drug uptake [13] was 12.6 % ID/g, the Drug uptake [14] was 1% and the Drug uptake [15] was 4.2 % ID/g. For the same molecule, the Drug uptake [16] was 2.32 % ID/g, the Drug uptake [17] was 2.57 % ID/g and the Drug uptake [18] was 2.57 % ID/g. It also gave a Drug uptake [19] of 4.4 % ID/g, a Drug uptake [20] of 1.69 % ID/g and a Drug uptake [21] of 3.92 % ID/g. The Drug uptake [22] was 1.3 % ID/g, the Drug uptake [23] was 1.39 % ID/g and the Drug uptake [24] was 1.37 % ID/g. The Drug uptake [25] was 5.07 % ID/g, the Drug uptake [26] was 2.32 % ID/g and the Drug uptake [27] was “Active”. The Drug uptake [28] was 1%, the Drug uptake [29] was 4.18 % ID/g and the Drug uptake [30] was 1%. The Drug uptake [31] was “Active”.

Cl.N[C@H](CCSCCC[18F])C(=O)O gave a Drug uptake [1] of 19.6 % ID/g, a Drug uptake [2] of 3.51 % ID/g and a Drug uptake [3] of 3.91 % ID/g. For the same molecule, the Drug uptake [4] was “Active”, the Drug uptake [5] was 3.05 % ID/g and the Drug uptake [6] was 5.87 % ID/g. For the same molecule, the Drug uptake [7] was 2.55 % ID/g, the Stability [8] was 85% and the Drug uptake [9] was 2.12 % ID/g. It also gave a Drug uptake [10] of 1%, a Drug uptake [11] of 4.24 % ID/g and a Drug uptake [12] of 1.53 % ID/g. It also gave a Drug uptake [13] of 6.49 % ID/g, a Drug uptake [14] of 1% and a Drug uptake [15] of 1.97 % ID/g. The Drug uptake [16] was 0.89 % ID/g, the Drug uptake [17] was 0.25 % ID/g and the Drug uptake [18] was 1.56 % ID/g. The Drug uptake [19] was 1.68 % ID/g, the Drug uptake [20] was 1.05 % ID/g and the Drug uptake [21] was 1.04 % ID/g. For the same molecule, the Drug uptake [22] was 0.75 % ID/g, the Drug uptake [23] was 0.31 % ID/g and the Drug uptake [24] was 0.4 % ID/g. The Drug uptake [25] was 2.84 % ID/g, the Drug uptake [26] was 1.16 % ID/g and the Drug uptake [27] was “Active”. The Drug uptake [28] was 1%, the Drug uptake [29] was 2.83 % ID/g and the Drug uptake [30] was 1%. The Drug uptake [31] was “Active”.

From ChEMBL document CHEMBL1687936, “Radiosynthesis and biological evaluation of L- and D-S-(3-[18F]fluoropropyl)homocysteine for tumor imaging using positron emission tomography” (J Med Chem, 2011)
